The values that follow come from ChEMBL document CHEMBL3352289, “Potent and selective MAO-B inhibitory activity: amino- versus nitro-3-arylcoumarin derivatives” (Bioorg Med Chem Lett, 2015).

For series [1], the target named is T1, Amine oxidase [flavin-containing] A (Homo sapiens, UniProt P21397).
T1 sequence (P21397 whole entry): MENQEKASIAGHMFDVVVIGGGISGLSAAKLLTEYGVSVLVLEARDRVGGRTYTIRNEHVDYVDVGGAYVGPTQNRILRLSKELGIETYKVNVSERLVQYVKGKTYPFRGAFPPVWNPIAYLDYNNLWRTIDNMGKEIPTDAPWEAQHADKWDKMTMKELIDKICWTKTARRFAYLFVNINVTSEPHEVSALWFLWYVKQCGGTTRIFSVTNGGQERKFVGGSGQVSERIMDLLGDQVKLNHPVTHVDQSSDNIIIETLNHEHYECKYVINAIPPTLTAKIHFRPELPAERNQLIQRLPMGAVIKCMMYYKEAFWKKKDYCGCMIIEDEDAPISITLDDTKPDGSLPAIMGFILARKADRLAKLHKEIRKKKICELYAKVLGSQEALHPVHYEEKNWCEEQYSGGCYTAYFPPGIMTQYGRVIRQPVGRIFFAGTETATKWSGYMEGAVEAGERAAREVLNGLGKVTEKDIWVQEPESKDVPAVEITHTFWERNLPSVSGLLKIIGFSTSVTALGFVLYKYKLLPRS
As to the kind of experiment: Inhibition of human recombinant MAOA expressed in BTI-TN-5B1-4 cells using p-tyramine substrate assessed as reduction in H2O2 production. The series is classed as cell-based.

For series [2], the target named is T1, Amine oxidase [flavin-containing] A. As to the kind of experiment: Inhibition of human recombinant MAOA expressed in BTI-TN-5B1-4 cells using p-tyramine substrate assessed as reduction in H2O2 production at 100 uM. The series is classed as cell-based. Conditions: bti-tn-5b1-4, 100 µM; call rule not given here.
Series [3] has as its target T2, Amine oxidase [flavin-containing] B (Homo sapiens, UniProt P27338).
T2 sequence (P27338 whole entry): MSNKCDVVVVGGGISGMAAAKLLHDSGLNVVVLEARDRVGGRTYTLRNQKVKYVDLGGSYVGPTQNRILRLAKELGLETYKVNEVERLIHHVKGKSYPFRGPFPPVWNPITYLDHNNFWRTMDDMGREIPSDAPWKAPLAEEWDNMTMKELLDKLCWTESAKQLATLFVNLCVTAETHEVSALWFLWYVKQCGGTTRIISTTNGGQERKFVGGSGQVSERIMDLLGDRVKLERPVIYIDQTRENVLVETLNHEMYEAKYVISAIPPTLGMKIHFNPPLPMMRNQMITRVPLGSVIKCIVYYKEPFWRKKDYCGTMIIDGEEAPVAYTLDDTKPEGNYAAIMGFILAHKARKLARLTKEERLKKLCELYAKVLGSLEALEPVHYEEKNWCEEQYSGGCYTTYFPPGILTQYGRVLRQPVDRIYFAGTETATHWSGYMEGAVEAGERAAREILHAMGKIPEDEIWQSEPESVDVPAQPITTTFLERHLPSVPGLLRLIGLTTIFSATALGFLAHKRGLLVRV
The series is classed as cell-based, BTI-TN-5B1-4.

A further series is filed under the species Homo sapiens. The experiment in a line: Selectivity index, ratio of IC50 for human recombinant MAOA to IC50 for human recombinant MAOB. In outline: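 Ratio of IC50 (hMAO-A) to IC50 (hMAO-B). Both come from the Amplex Red/p-tyramine H2O2 assay with recombinant insect-cell microsomal isoforms. Each IC50 is the mean of five experiments. Where an IC50 was not reached at the highest concentration tested (100), that IC50 was taken as greater than 100.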

A short description of series [4]: Octanol/water partition coefficient, log P of the compound. The series is classed as physicochemical.
The nature of series [5]: Permeability by PAMPA method. Conditions: read-out: Peff. The series is classed as ADME. The essentials:
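PAMPA-BBB assay. A PVDF filter was coated with porcine brain lipid in dodecane (20 mg/mL). Compound at 100 µg/mL in PBS pH 7.4/ethanol 70:30 was placed in the donor wells, with the same buffer in the acceptor wells. Plates were incubated 240 min at 25 °C, and acceptor concentration was read by UV-vis at five wavelengths, four wells, ≥3 runs, mean ± SD. Ten reference drugs validated each run.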

Series [6] has as its target Amine oxidase [flavin-containing] B (Homo sapiens) (UniProt P27338). The experiment in a line: Reversible inhibition of human recombinant MAOB expressed in BTI-TN-5B1-4 cells assessed as AUF/t ratio at 2.5 nM by effective dilution method relative to untreated control. More on the design: scale not given: the % may be the effect or the level left. The following applies: BTI-TN-5B1-4, human.

Series [7] has as its target T1, Amine oxidase [flavin-containing] A. As to the kind of experiment: Reversible inhibition of human recombinant MAOA expressed in BTI-TN-5B1-4 cells assessed as AUF/t ratio at 20 nM by effective dilution method relative to untreated control. The series is classed as cell-based. Also noted: scale not given: the % may be the effect or the level left. Conditions: BTI-TN-5B1-4, human; read-out: Activity.

The target in series [8] is T2, Amine oxidase [flavin-containing] B. The experiment in a line: Inhibition of human recombinant MAOB expressed in BTI-TN-5B1-4 cells using p-tyramine substrate assessed as reduction in H2O2 production at 100 uM. Type of series: cell-based. The following applies: bti-tn-5b1-4, 100 µM. The essentials: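 Microsomal hMAO-B from BTI-TN-5B1-4 insect cells infected with recombinant baculovirus. Enzyme, dosed to oxidise 165 pmol p-tyramine/min, was preincubated with drug in 0.05 M sodium phosphate pH 7.4 (DMSO ≤1%) for 15 min at 37 °C. Reaction started with Amplex Red, 1 U/mL HRP and 1 mM p-tyramine. Resorufin fluorescence (ex 545/em 590 nm) read over 15 min at 37 °C, minus enzyme-free background, versus vehicle control.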

As for `Cc1ccc2oc(=O)c(-c3cccc([N+](=O)[O-])c3)cc2c1`, the IC50 – broadly, the midpoint of a concentration-inhibition curve – was “Not Active” in series [1] (bti-tn-5b1-4) and 6 nM in [3] (read-out: IC50). Besides, the “inhibition (INH)” value in [2] is given as “Not Active”. Besides, in the series filed under Homo sapiens, the Ratio IC50 was greater than 16700. The logP (in general, a log measure of how a compound divides between an organic and an aqueous phase) in series [4] was found to be 4.1.

`Cc1ccc2oc(=O)c(-c3ccc([N+](=O)[O-])cc3)cc2c1`: the results for the IC50 in [1] (read-out: IC50) and in series [3] (read-out: IC50) were 4180 nM and 2.1 nM, respectively. Moreover, the Ratio IC50 in the series filed under Homo sapiens is 2090. Moreover, the logP in series [4] is 4.12. In addition, in [5], the Papp was determined as 10.5 ×10⁻⁶ cm/s. For the same compound, in series [6], the activity at 0.0025 µM worked out at 80%.

For the compound `Cc1ccc2oc(=O)c(-c3ccc(N)cc3)cc2c1`, the IC50 entry in series [1] (bti-tn-5b1-4) is “Not Active”; in [3] (read-out: IC50) it was 4.1 nM. In addition, in [2], the “inhibition (INH)” value is given as “Not Active”. For the same compound, in the series filed under Homo sapiens, the Ratio IC50 is greater than 25000. The compound also came in with a logP in series [4] of 3.24.

`Cc1ccc2oc(=O)c(-c3cccc(N)c3)cc2c1`: the IC50 entry in series [1] (bti-tn-5b1-4) is “Not Active”; in [3] (read-out: IC50) it was 2.2 nM. Further, the “inhibition (INH)” value in [2] is “Not Active”. For the same compound, the Ratio IC50 in the series filed under Homo sapiens is greater than 50000. This compound also had a logP in [4] of 3.21.

As to `C#CCN(C)[C@H](C)Cc1ccccc1` [SELEGILINE], in series [7], the activity at 0.02 µM came to 8.51%.

As for `O=C(NCCN1CCOCC1)c1ccc(Cl)cc1` [MOCLOBEMIDE], the IC50 entry in [3] (bti-tn-5b1-4) was “Not Active”. In addition, the “inhibition (INH)” value in series [8] was “Not Active”. The same compound showed a logP in series [4] of 1.68.

`Cc1ccc2oc(=O)c(-c3ccccc3N)cc2c1`: the values for the IC50 entry in series [1] (bti-tn-5b1-4) and in series [3] (read-out: IC50) were “Not Active” and 2170 nM, respectively. In addition, the “inhibition (INH)” value in series [2] was “Not Active”. Further, in the series filed under Homo sapiens, the Ratio IC50 was greater than 46. Moreover, in [4], the logP is 3.6.

For `Cc1ccc2oc(=O)c(-c3ccccc3[N+](=O)[O-])cc2c1`, the IC50 result in [1] (bti-tn-5b1-4) is “Not Active”; in [3] (read-out: IC50), 5520 nM. In addition, the “inhibition (INH)” value in [2] is listed as “Not Active”. Besides, the Ratio IC50 in the series listed under Homo sapiens was greater than 18. In addition, in series [4], the logP came to 4.07.
